Data: article PMC4207532 (Journal of Medicinal Chemistry, 2014)
Where “and” joins values, the source holds several entries; their conditions need not be identical. Equal entries are not always repeated. Entries after “also recorded” stand apart in the source; their conditions may differ.

Experiments:
[1] = Absorption spectra in CH3OH; format: physicochemical
Colo-26 cells [2] = test: Combination PDT and doxorubicin in Colo-26 cells; format: cell-based, murine; conditions: for Synergy with Dox upon irradiation (in words): 0.15 μM dye, various Dox concentrations, 1.0 J cm^–2 laser light; for Phototoxicity (in words) in the absence of Dox: 0.15 μM, 1.0 J cm^–2 of 613 nm (15b, 17b) or 611 nm (16b, 18b) laser light, relative to dark controls; for Surviving fraction of the combination vs single treatments (in words) / Surviving fraction: 0.15 μM photosensitizer, 1.0 J cm^–2 of 611 nm light; for Surviving fraction of the combination vs single treatments (in words): 0.5 μM Dox; for Surviving fraction: 1.0 μM Dox; for Dox-only concentration giving the same surviving fraction as the combination: combination: 0.15 μM photosensitizer, 0.05 μM Dox, 1.0 J cm^–2 of light
Summary of the method: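 Colo-26 cells were seeded at 10 000/well and grown 24 h in RPMI 1640 with 10% FBS. Dye at 0.15 μM (ethanol stock) plus Dox at 0.005–5.0 μM were added together as 10× medium solutions, alongside single-agent wells. After 1 h dark, wells were kept dark or laser-irradiated at λmax (±2 nm), 3.2 mW cm–2, to 1 J cm–2. Fresh medium, 48 h at 37 °C, 5% CO2. SRB assay read at 570 nm; six replicates, ±SD, pairwise […].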

[3] = Steady-state fluorescence in CH3OH; format: physicochemical; conditions: excitation at 532 nm; for Quantum yield for fluorescence ΦFL: 3 as standard, ±SD
Summary of the method: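 Steady-state emission spectra recorded in CH3OH on a spectrofluorometer with 532 nm excitation. Quantum yield determined relative to a reference rhodamine dye in CH3OH (ΦFL = 0.93).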

Colo-26 cells [4] = test: Phototoxicity toward Colo-26 cells with tunable dye laser; format: cell-based, murine; conditions: for Phototoxicity (in words): 0.15 μM, 5.0 J cm^–2 of laser light; for LD50/EC50 (laser, 1.0 J cm^–2): dark LD50 over EC50 with 1.0 J cm^–2 of laser light
Colo-26 cells [5] = test: Uptake in Colo-26 cells with and without verapamil by flow cytometry; format: cell-based, murine; conditions: for Uptake relative to the corresponding thioamide derivative: Colo-26 cells, Figure 2; for Increase in uptake in the presence of VER: 0.5 μM dye, 1 h, with vs without 100 μM verapamil, mean fluorescence
Summary of the method: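 Colo-26 cells exposed 1 h to 0.5 μM dye with or without 100 μM verapamil, then analysed by flow cytometry with 561 nm excitation and 710 nm emission. Mean cellular fluorescence compared between conditions; error bars SD.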

[6] = Singlet oxygen yield from 1O2 luminescence at 1270 nm; format: physicochemical; conditions: air-saturated CH3OH; ±SD
Summary of the method: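 Air-saturated CH3OH solutions in quartz cuvettes. Excitation by 532 nm second harmonic of a nanosecond-pulsed Nd:YAG laser (20 Hz) for time-resolved 1O2 luminescence decay at 1270 nm. Emission collected at 90° through a 950 nm long-pass filter onto an NIR-detector spectrometer. Steady-state NIR emission spectra used a 532 nm diode-pumped solid-state laser.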

[7] = Photostability under continuous illumination; format: physicochemical
Summary of the method: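 Dye in 10% CH3OH/pH 7.4 buffer under continuous tungsten-source illumination at 50 mW cm–2. Loss of dye chromophore was followed as a function of delivered fluence and treated as first-order, giving the fluence for half-loss.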

P-gp [8] = molecular target: P-gp (Homo sapiens, UniProt P08183); test: P-gp transport and cell association in MDCKII-MDR1 monolayers; format: in vitro ADME; conditions: dog, MDCK-MDR1
P-gp [9] = test: as above; format: in vitro ADME; conditions: dog, MDCK-MDR1, with 24 (LSN 335984), 5 μM
[10] = test system: mitochondria of Colo-26 cells; test: Colocalization by ImageStream flow cytometry; format: cell-based, murine; conditions: Colo-26 cells incubated with both agents; ±SD
Summary of the method: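 Colo-26 cells (5 × 10^5 in 0.5 mL medium) co-incubated 15 min with MitoTracker Green and MitoTracker Red. Cells were then centrifuged, and medium replaced with Hanks PBS. Resuspended cells kept on ice and imaged by ImageStream (480–560 and 642–745 nm channels; MTG excited at 488 nm). Per-cell similarity was a log-transformed Pearson correlation of spatially correlated pixel intensities over the whole cell, averaged over 1300 cells.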

[11] = in CH3OH; cited from earlier work
P-gp [12] = conditions: 5 μM; cited from earlier work
isolated P-gp = conditions: ref 7−9; cited from earlier work
[13] = 350–800 nm light at 50 mW cm^–2, 10% CH3OH in pH 7.4 buffer

P-gp (Homo sapiens, UniProt P08183), sequence (P08183 whole entry): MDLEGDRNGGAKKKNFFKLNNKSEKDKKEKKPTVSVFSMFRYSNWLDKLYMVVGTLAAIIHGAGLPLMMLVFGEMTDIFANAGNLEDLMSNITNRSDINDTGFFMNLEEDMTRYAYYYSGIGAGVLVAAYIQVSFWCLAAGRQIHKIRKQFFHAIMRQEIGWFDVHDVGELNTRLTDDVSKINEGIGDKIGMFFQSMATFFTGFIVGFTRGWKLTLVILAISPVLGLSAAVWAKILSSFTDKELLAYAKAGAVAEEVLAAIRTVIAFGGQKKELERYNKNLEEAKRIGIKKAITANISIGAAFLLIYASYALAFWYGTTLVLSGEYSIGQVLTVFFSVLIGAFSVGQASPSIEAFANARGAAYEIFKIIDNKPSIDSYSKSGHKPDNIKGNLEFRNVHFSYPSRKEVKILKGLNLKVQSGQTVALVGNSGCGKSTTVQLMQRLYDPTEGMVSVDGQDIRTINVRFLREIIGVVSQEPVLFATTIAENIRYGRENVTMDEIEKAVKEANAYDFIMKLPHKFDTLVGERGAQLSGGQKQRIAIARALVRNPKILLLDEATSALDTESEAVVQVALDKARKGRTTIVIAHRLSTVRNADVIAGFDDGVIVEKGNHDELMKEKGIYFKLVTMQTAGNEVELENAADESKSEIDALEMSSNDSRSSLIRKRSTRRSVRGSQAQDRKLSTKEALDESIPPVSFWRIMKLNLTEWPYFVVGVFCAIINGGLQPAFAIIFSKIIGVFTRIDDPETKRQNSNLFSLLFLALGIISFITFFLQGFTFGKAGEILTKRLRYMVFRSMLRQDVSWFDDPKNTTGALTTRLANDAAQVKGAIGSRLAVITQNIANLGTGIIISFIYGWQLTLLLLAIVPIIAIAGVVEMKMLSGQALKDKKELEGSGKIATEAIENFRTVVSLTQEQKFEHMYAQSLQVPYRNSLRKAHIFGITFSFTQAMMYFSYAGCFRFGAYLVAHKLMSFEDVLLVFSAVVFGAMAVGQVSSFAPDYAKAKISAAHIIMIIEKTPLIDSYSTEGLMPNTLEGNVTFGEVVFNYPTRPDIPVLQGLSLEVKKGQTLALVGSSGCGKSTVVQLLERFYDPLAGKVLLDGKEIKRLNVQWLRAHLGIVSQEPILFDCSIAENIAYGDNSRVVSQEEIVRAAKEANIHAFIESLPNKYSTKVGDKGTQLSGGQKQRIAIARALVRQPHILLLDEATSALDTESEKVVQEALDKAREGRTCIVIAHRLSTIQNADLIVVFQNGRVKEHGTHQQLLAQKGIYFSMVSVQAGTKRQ

Row | Compound | Absorption maximum λmax [1] [nm] | Molar extinction coefficient ε [1] | Synergy with Dox upon irradiation (in words) (Colo-26 cells [2]) | Phototoxicity (in words) in the absence of Dox (Colo-26 cells [2]) | Fluorescence emission maximum λFL [3] [nm] | Quantum yield for fluorescence ΦFL [3] | LD50/EC50 (laser, 1.0 J cm^–2) (Colo-26 cells [4]) | Quantum yield for the generation of singlet oxygen Φ(1O2) [6] | also measured
1 | CCN(CC)C(=O)c1ccc(-c2c3ccc(=[N+](C)C)cc-3[se]c3cc4c(cc23)C(C)(C)CCN4C)s1.[Cl-] [15b, 9-(5-(Diethylcarbamoyl)thiophen-2-yl) Selenorhodamine] | 609 | 7.18 × 10^4 M^–1 cm^–1 | No synergy; also recorded: do not show significant synergistic effects | no significant phototoxicity | 636 | 0.009 ± 0.001 | 22 | 0.50 ± 0.03 | Phototoxicity (in words) (Colo-26 cells [4]): some phototoxicity; Uptake relative to the corresponding thioamide derivative (Colo-26 cells [5]): 40–50%
2 | CCN(CC)C(=S)c1ccc(-c2c3ccc(=[N+](C)C)cc-3[se]c3cc4c(cc23)C(C)(C)CCN4C)s1.[Cl-] [16b, 9-(5-(Diethylcarbamothioyl)thiophen-2-yl) Selenorhodamine] | 608 | 9.78 × 10^4 M^–1 cm^–1 | synergistic effects | some phototoxicity | 635 | 0.008 ± 0.001 | > 55 | 0.54 ± 0.03 | Fluence after which half of the dye chromophore is lost [7, 13]: ~230 J cm^–2; Surviving fraction of the combination vs single treatments (in words) (Colo-26 cells [2]): statistically significant decrease; Surviving fraction (Colo-26 cells [2]): ≤ 0.20; Dox-only concentration giving the same surviving fraction as the combination (Colo-26 cells [2]): 0.5 µM; Increase in uptake in the presence of VER (Colo-26 cells [5]): 1.3- to 2 fold and 2 fold
3 | CN1CCC(C)(C)c2cc3c(-c4ccc(C(=O)N5CCCCC5)s4)c4ccc(=[N+](C)C)cc-4[se]c3cc21.[Cl-] [17b, 9-(5-(Piperidylcarbamoyl)thiophen-2-yl) Selenorhodamine] | 609 | 8.73 × 10^4 M^–1 cm^–1 | No synergy; also recorded: do not show significant synergistic effects | no significant phototoxicity | 634 | 0.009 ± 0.001 | 26 | 0.48 ± 0.03 | Phototoxicity (in words) (Colo-26 cells [4]): little if any phototoxicity; EC50 (Colo-26 cells [4]; Mus musculus, 48 h, read-out: EC50 (λmax ± 2 nm), 0.5 J cm^–2): > 500 nM; Uptake relative to the corresponding thioamide derivative (Colo-26 cells [5]): 40–50%; Papp A→B at 1 h, 5 μM (P-gp [8]): 0.09 ± 0.03 ×10⁻⁶ cm/s; Papp B→A at 1 h, 5 μM (P-gp [8]): 16.4 ± 0.4 ×10⁻⁶ cm/s; efflux ratio at 1 h, 5 μM (P-gp [8]): 182; Papp A→B at 1 h, 5 μM (P-gp [9]): 0.1 ± 0.01 ×10⁻⁶ cm/s; Papp B→A at 1 h, 5 μM (P-gp [9]): 1.11 ± 0.02 ×10⁻⁶ cm/s; Papp at 1 h, 5 μM (P-gp [9]): ~0.6 ×10⁻⁶ cm/s
4 | CN1CCC(C)(C)c2cc3c(-c4ccc(C(=S)N5CCCCC5)s4)c4ccc(=[N+](C)C)cc-4[se]c3cc21.[Cl-] [18b, 9-(5-(Piperidylcarbamothioyl)thiophen-2-yl) Selenorhodamine] | 608 | 8.11 × 10^4 M^–1 cm^–1 | synergistic effects | some phototoxicity | 634 | 0.008 ± 0.001 | > 55 | 0.44 ± 0.03 | Fluence after which half of the dye chromophore is lost [7, 13]: ~230 J cm^–2; Fluence after which half of the dye chromophore is lost ([7]; 500–800 nm light at 50 mW cm^–2, 10% CH3OH in pH 7.4 buffer): ~850 J cm^–2; Surviving fraction of the combination vs single treatments (in words) (Colo-26 cells [2]): statistically significant decrease; Surviving fraction (Colo-26 cells [2]): ≤ 0.20; Dox-only concentration giving the same surviving fraction as the combination (Colo-26 cells [2]): 0.3 µM; Increase in uptake in the presence of VER (Colo-26 cells [5]): 1.3- to 2 fold and 2 fold; Papp A→B at 1 h, 5 μM (P-gp [8]): 0.19 ± 0.05 ×10⁻⁶ cm/s; Papp B→A at 1 h, 5 μM (P-gp [8]): 2.9 ± 0.3 ×10⁻⁶ cm/s; efflux ratio at 1 h, 5 μM (P-gp [8]): 15; Papp A→B at 1 h, 5 μM (P-gp [9]): 0.17 ± 0.02 ×10⁻⁶ cm/s; Papp B→A at 1 h, 5 μM (P-gp [9]): 0.18 ± 0.01 ×10⁻⁶ cm/s; Papp at 1 h, 5 μM (P-gp [9]): ~0.2 ×10⁻⁶ cm/s
5 | C[n+]1c(C=CC=C2N(Cc3ccc(CCl)cc3)c3cc(Cl)c(Cl)cc3N2Cc2ccc(CCl)cc2)oc2ccccc21.[Cl-] [MTG, 2-[3-[5,6-dichloro-1,3-bis[[4-(chloromethyl)phenyl]methyl]-1,3-dihydro-2H-benzimidazol-2-ylidene]-1-propenyl]-3-methylbenzoxazolium chloride] |  |  |  |  |  |  |  |  | Mean bright detail similarity score with MTR [10]: 2.0 ± 0.8
6 | CC/N=c1\cc2oc3cc(NCC)c(C)cc3c(-c3ccccc3C(=O)OCC)c-2cc1C [compound 3, rhodamine 6G] |  |  |  |  |  |  |  |  | Quantum yield for fluorescence ΦFL (standard) [11]: 0.93
7 | O[C@@H](COc1cccc2ncccc12)CN1CCN([C@@H]2c3ccccc3[C@@H]3[C@H](c4ccccc42)C3(Cl)Cl)CC1 [compound 24] |  |  |  |  |  |  |  |  | P-gp inhibition (in words) (P-gp [12]): completely inhibits P-gp
8 | tetramethylrosamine [1 (E = O)] |  |  |  |  |  |  |  |  | Transport rate relative to rhodamine 123 (2) or rhodamine 6G (3) (isolated P-gp): 5- to 10 fold
